# Hits are enriched below; roughly 2% of the tested compounds scored in any of these assays.
# LEDGF integ inh = blockers of LEDGF/p75-dependent integrase strand transfer – biochemical, TR-FRET, high throughput, primary screen | TR-FRET IN-LEDGF/p75 DNA integration, Eu/Cy5 | inhibition, % at 3.7 µM | 370,000 compounds, 0.64% hits | AID 743269, 2014;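 active means inhibition above the screen-wide mean plus 3 SD, cut at about 13% in these data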;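 further: signal is the Cy5 over europium emission ratio at 671 and 618 nm; 0% = plate median of compound wells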
# TDP2 absorb = human TDP2 enzyme inhibitors, primary screen, biochemical, epi absorbance, recombinant enzyme; T5PNP hydrolysis, p-nitrophenol absorbance 415 nm; inhibition, % at 12.8 µM; 370,000 compounds, 0.34% hits;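 active means inhibition above the mean of all tested compounds plus 3 SD, set per campaign, cut at about 25% in these data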;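 further: 0% = DMSO with enzyme and 100% = buffer with substrate but no TDP2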
#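 System – recombinant human TDP2 · Quantity – TDP2 enzyme at 120 nM final · Doses – single concentration, 12.8 µM nominal, with 1% DMSO · Incubation – 2 h at 37 °C · Measured by – epi absorbance of p-nitrophenol freed from T5PNP by hydrolysis · Read-out – % inhibition relative to enzyme-containing and enzyme-free wells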
# MBD2 inh = inhibitors of MBD2 binding to methylated DNA, primary screen, biochemical, TR-FRET, DNA-binding domain, human. Methyl-CpG-binding domain protein 2 (Homo sapiens), Q9UBB5. MBD2 binding to methylated oligonucleotide. inhibition, % at 4.4 µM. 370,000 compounds, 0.31% hits. AID 686964, 2013; in the data active means inhibition above about 13%
# ARFGAP1 inhibitor = inhibitors of rat ARFGAP1 GAP activity, primary screen, biochemical, fluorescence polarization, GDP tracer; 360,000 compounds, 0.26% hits; AID 651572, 2012; inhibition, % at 16.5 µM; ADP-ribosylation factor GTPase-activating protein 1 (Rattus norvegicus), Q62848; Arfgap1-stimulated ARF1 GTP hydrolysis, GDP FP detection;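 active means inhibition above a per-plate limit, mean inhibition of low control wells plus 3 SD, cut at about 25% in these data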;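 further: 0% = DMSO wells with enzyme and 100% = wells lacking Arfgap1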
#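 Repeats: one replicate per compound; assay system: rat Arfgap1 catalytic domain, aa 1-136; times: enzyme reaction 120 min at 25 °C after 20 min preincubation; detection: FP of antibody-bound GDP Alexa 633 tracer, ex 620/em 688 nm; benchmarks: high control wells lacking Arfgap1, low control full reaction with DMSO; reagent: human ARF1(Δ1-17)-GTP substrate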
# UHRF1 binding = UHRF1 methylated DNA binding inhibitors, primary screen, counter-screen for MBD2 inhibitor project, biochemical, TR-FRET, human UHRF1, single concentration; E3 ubiquitin-protein ligase UHRF1 (Homo sapiens), Q96T88; UHRF1 binding to methylated oligo; inhibition, % at 4.4 µM; 370,000 compounds, 0.75% hits; in the data active means inhibition above about 21%;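 further: UHRF1 SRA domain binding a hemimethylated CpG hairpin DNA probe; 0% = median of test compound wells and 100% = reference inhibitor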
# Target sequence (Q96T88 whole entry, looked up, the tested form may be a part): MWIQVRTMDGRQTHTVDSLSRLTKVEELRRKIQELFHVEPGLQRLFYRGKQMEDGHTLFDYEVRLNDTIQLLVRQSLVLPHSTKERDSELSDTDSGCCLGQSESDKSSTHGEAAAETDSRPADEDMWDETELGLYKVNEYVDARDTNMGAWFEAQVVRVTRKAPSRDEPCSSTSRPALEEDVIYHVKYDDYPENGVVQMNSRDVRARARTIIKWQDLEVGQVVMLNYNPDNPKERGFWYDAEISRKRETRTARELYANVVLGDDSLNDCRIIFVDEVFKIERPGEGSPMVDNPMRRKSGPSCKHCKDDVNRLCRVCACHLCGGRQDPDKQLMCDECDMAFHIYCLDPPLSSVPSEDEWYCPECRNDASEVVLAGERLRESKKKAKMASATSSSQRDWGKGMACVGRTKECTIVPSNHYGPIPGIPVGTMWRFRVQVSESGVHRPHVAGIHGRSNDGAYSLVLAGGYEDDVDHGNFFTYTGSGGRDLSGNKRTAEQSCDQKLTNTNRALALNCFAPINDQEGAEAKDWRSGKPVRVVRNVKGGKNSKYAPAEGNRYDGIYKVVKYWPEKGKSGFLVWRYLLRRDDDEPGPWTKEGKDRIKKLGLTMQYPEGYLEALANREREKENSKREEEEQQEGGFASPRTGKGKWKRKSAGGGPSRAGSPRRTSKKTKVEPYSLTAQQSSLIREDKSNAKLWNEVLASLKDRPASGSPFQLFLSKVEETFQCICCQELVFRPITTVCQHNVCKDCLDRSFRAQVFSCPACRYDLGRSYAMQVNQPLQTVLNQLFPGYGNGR
# ASAP1 inh = inhibitors of human ASAP1 ArfGAP activity, primary screen, biochemical, fluorescence polarization. Arf-GAP with SH3 domain, ANK repeat and PH domain-containing protein 1 (Homo sapiens), …. 360,000 compounds, 0.19% hits. ASAP1-stimulated ARF1 GTP hydrolysis, GDP FP detection. inhibition, % at 16.5 µM;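 further: 0% = vehicle with enzyme and substrate and 100% = no enzyme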
# TDP2 confirm = human TDP2 enzyme inhibitors, retest, confirmation, biochemical, epi absorbance, recombinant enzyme. shares compounds with TDP2 absorb. absorbance read-out. 1,100 compounds, 22% hits. inhibition, % at 12.8 µM;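 further: 0% = vehicle with enzyme and 100% = no enzyme buffer only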
# * = called active by the depositor; x = not tested or not shown; ! = repeats disagree. Unless noted, no stated cut-off is given here; in the data, active means inhibition above about 25%; inactive means the rest.
SMILES,LEDGF integ inh,TDP2 absorb,MBD2 inh,ARFGAP1 inhibitor,UHRF1 binding,ASAP1 inh,TDP2 confirm
COc1cc(C(=O)N2CCN(C3CCCCC3)CC2)cc(OC)c1OC,-1.8,24.7*,-1.8,8.4,-2.9,9.2,5.7
Nc1ccc2nn(-c3cccc4ccccc34)nc2c1,2.4,36.2*,-2.7,4.5,-7.1,17.5,35.9*
CCCCc1cc(=O)oc2cc(OCC(=O)NCC3CCC(C(=O)O)CC3)ccc12 (centres undefined),3.2,3.0,-0.1,-4.1,-1.6,0.9,x
COC(=O)[C@@]12CCCCC3=C1N(CCC3)C(=O)[C@H]2CC(=O)NCCCN1CCCC1=O,-1.1,-1.1,0.0,x,0.5,x,x
COC(=O)CCCC1=CC2=C(c3ccccc3)C(=O)C(C)(OC(=O)C3CCCC3)C(=O)C2=CN1CC(C)C (centres undefined),6.6,24.9*,-0.2,-0.3,4.0,5.9,14.1
COc1cc(C2Nc3ccccc3C(=O)N2c2ccccc2)ccc1O (centres undefined),6.1,28.6*,10.0,-11.1,19.3,4.1,5.3
S=c1[nH]nc(-c2cc(-c3ccccc3)n[nH]2)n1N=Cc1cccc(Oc2ccccc2)c1,2.4,-3.9,1.8,x,1.4,x,x
CCc1ccc2cc(F)cc(F)c2n1,-2.9,45.1*,-1.2,9.1,0.5,10.1,-8.8
CC1=C(C)CC(C(=O)NCc2ccccc2F)C(C(=O)O)C1 (centres undefined),1.9,25.3*,0.2,-6.0,-0.4,-8.2,11.1
c1cncc(CSc2nnc3ccc(-c4ccco4)nn23)c1,1.9,27.6*,-1.8,3.0,-1.3,2.4,-4.9
COc1ccc(Cc2nc3ccc(C(=O)N4CCCCC4CCO)cc3o2)cc1 (centres undefined),-2.6,24.8*,3.4,5.8,-2.8,17.1,10.2
O=C(O)CN1C(=O)CSC1=S,-2.3,26.9*,2.7,4.2,0.1,-7.7,4.7
CSc1nc2ccsc2c(=O)n1-c1ccccn1,0.9,60.0*,2.4,7.3,0.3,7.7,8.7
COc1ccc(CCNC(=O)c2cccs2)cc1OC,1.0,4.4,-6.8,-10.9,4.4,-7.0,x
S=C(Nc1ccccc1)OCCN1CCCC12CCC(c1ccccc1)CC2 (centres undefined),1.9,5.0,-0.8,x,-0.1,x,x
O=C(Nc1ccc2c(c1)OCO2)OC1CCC12CCC(c1ccccc1)CC2 (centres undefined),1.5,-1.9,6.7,x,2.9,x,x
O=C(NCCc1c[nH]c2ccccc12)OCc1cn(Cc2cc(F)ccc2F)nn1,-4.0,9.5,-2.1,x,0.6,x,x
NS(=O)(=O)c1ccc(-c2ccc(/C=C3\SC(=S)N(C4CCS(=O)(=O)C4)C3=O)o2)cc1 (centres undefined),5.9,29.3*,1.8,5.3,1.3,11.5,-0.7
NS(=O)(=O)c1ccc(NC(=O)COC(=O)c2ccc([N+](=O)[O-])s2)cc1,6.9,27.5*,-8.4,-4.2,1.8,4.2,36.0*
CCOC(=O)c1sc(NC(=O)CNCc2ccccn2)c(C(=O)OCC)c1C,-0.5,25.7*,3.2,2.1,3.6,-9.7,0.0
CCOC(=O)N1CCN(C(=O)C[C@H]2C[C@@]3(C(=O)OC)C(=C[C@H](COCc4ccccc4)O[C@@H]3C)N(CCc3ccc(OC)c(OC)c3)C2=O)CC1,0.5,7.5,0.6,x,-0.4,x,x
CCOC(=O)N1CCN(C(=O)C[C@H]2C[C@@]3(C(=O)OC)C(=C[C@H](C(C)C)O[C@@H]3C3CC3)N(Cc3ccc4c(c3)OCO4)C2=O)CC1,-0.6,3.5,-7.2,x,-0.4,x,x
COC1=C[C@H](C(=O)N[C@H]2CCCC[C@@H]2NC(C)=O)[C@H](C)[C@@H](c2ccccc2)CC1=O,2.1,-16.2,-3.0,x,2.9,x,x
CC(=O)c1ccc(NC(=O)N2CCc3ccccc3C2)cc1,-0.8,26.7*,2.9,4.3,-3.8,-21.4,5.8
COc1ccccc1C(=O)COC(=O)C(CCSC)NC(=O)COc1ccccc1 (centres undefined),-0.2,25.5*,-5.6,-4.8,-3.6,7.0,0.8
SMILES,LEDGF integ inh,TDP2 absorb,MBD2 inh,ARFGAP1 inhibitor,UHRF1 binding,ASAP1 inh,TDP2 confirm
CCN(CC)C(=S)SSC(=S)N(CC)CC,-4.4,5.7,-7.2,11.1,-12.9,10.7,x
C[C@H]1CCCN1c1cccc2c1S(=O)(=O)N1CC[C@H](C1)O2,0.6,5.9,4.5,x,3.8,x,x
O=C(COC(=O)c1ccc([N+](=O)[O-])s1)NCc1ccc(F)cc1,7.4,59.4*,1.7,-7.0,14.4,-1.4,23.2
CC(=O)NC(=S)Nc1ccc(NC(=S)NC(=O)/C=C/c2ccco2)cc1,3.4,-5.0,0.1,12.6,-2.0,1.2,x
Cc1ccc(NC(=O)CC2(CC(=O)O)CCCC2)cc1,0.8,2.5,3.9,2.0,-1.4,-7.5,x
C[C@@H]1N[C@H]2N(C1=O)c1ccccc1[C@@]21C[C@@H]2C(=O)N[C@](C)(O1)c1nc3ccccc3c(=O)n12,-1.7,4.9,-5.0,x,-1.4,x,x
Cc1c(NC(=O)CN2CC(C)OC(C)C2)c(=O)n(-c2ccccc2)n1C (centres undefined),-2.3,29.0*!,3.1,-2.7,-1.4,2.5,16.8
O=C1C(Cl)=C(NCc2ccco2)C(=O)c2ccccc21,10.1,34.6*,-22.2,10.6,-14.8,23.4,24.0
CC(=O)N(C)c1ccc(NC(=O)Cc2cccs2)cc1,1.2,25.1*,-7.7,4.7,-0.8,12.3,3.5
COc1cc(/C=C2\CC/C(=C\c3cc(OC)c(OC)c(OC)c3)C2=O)cc(OC)c1OC,-0.6,0.8,3.8,-11.7,8.0,-13.0,x
Cn1c(=O)c(=O)n(C)c2cc(S(=O)(=O)N3CCN(CCO)CC3)ccc21,-0.9,5.3,-4.9,x,-0.1,x,x
COC1=C(Nc2ccc(O)cc2)C(=O)c2ccccc2C1=O,5.8,47.5*,-24.0,-12.9,-22.6,2.9,6.5
C=CCN1C(=O)[C@@H](CC(=O)N2CCCC2)[C@]2(C(=O)OCC)CCCCC/C=C/12,-0.2,-3.7,-3.0,x,3.0,x,x
CC(C)C1Cc2[nH]c(=O)c(C(=O)O)cc2CO1 (centres undefined),-0.8,29.3*,3.9,0.2,-2.2,1.5,9.1
O=C1CC(N2CCOCC2)=NN1c1ccc([N+](=O)[O-])cc1,2.6,65.0*,-5.7,19.4,4.3,-2.0,5.6

# From PubChem BioAssay
